Test results published in ChEMBL document CHEMBL3769331, “Discovery of a new selective inhibitor of A Disintegrin And Metalloprotease 10 (ADAM-10) able to reduce the shedding of NKG2D ligands in Hodgkin's lymphoma cell models” (Eur J Med Chem, 2016).

Columns and labels:
[1] = target: T1, Disintegrin and metalloproteinase domain-containing protein 17 (Homo sapiens, UniProt P78536); assay: Inhibition of recombinant human ADAM-17 using Mca-Lys-Pro-Leu-Gly-Leu-Dap(Dnp)-Ala-Arg-NH2 as substrate after 30 mins by fluorometric assay
T1 sequence (P78536 whole entry, the tested form may be a part): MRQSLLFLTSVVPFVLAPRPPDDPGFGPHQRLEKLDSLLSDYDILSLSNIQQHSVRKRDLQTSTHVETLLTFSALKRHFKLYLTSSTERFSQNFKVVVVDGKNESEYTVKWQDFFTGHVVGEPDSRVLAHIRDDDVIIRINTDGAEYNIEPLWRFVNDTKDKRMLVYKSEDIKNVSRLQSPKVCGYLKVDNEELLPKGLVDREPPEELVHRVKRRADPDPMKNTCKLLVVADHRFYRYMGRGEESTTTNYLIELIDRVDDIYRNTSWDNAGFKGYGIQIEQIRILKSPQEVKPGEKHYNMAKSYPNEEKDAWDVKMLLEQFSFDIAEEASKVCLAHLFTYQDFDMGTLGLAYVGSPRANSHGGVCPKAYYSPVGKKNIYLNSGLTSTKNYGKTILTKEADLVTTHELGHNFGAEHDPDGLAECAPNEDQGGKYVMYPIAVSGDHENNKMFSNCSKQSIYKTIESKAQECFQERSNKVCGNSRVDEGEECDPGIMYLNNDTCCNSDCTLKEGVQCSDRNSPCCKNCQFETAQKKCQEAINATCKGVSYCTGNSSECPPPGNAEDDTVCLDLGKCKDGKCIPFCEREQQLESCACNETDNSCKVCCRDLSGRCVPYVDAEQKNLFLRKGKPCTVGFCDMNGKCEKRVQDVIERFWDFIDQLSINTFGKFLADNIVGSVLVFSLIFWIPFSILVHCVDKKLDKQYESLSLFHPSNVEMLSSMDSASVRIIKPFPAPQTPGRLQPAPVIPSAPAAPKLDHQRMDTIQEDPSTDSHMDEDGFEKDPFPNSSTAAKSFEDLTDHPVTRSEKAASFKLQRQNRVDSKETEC
Method in brief: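 Recombinant human ADAM-17, final 5 nM, preincubated with inhibitor for 30 min at 37 °C in Tris 25 mM pH 9, ZnCl2 25 µM, Brij-35 0.005%. Substrate final 2 µM. Fluorescence (ex 325/em 400 nm) read every 15 s for 20 min. Duplicates; IC50 from vi/vo = 1/(1+[I]/IC50).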

[2] = target: T2, Disintegrin and metalloproteinase domain-containing protein 10 (Homo sapiens, UniProt O14672); assay: Inhibition of ADAM-10 in human L540 cells assessed as reduction in pervanadate-induced soluble ULBP3 shedding after 24 hrs by ELISA; format: cell-based, L-540
T2 sequence (O14672 whole entry): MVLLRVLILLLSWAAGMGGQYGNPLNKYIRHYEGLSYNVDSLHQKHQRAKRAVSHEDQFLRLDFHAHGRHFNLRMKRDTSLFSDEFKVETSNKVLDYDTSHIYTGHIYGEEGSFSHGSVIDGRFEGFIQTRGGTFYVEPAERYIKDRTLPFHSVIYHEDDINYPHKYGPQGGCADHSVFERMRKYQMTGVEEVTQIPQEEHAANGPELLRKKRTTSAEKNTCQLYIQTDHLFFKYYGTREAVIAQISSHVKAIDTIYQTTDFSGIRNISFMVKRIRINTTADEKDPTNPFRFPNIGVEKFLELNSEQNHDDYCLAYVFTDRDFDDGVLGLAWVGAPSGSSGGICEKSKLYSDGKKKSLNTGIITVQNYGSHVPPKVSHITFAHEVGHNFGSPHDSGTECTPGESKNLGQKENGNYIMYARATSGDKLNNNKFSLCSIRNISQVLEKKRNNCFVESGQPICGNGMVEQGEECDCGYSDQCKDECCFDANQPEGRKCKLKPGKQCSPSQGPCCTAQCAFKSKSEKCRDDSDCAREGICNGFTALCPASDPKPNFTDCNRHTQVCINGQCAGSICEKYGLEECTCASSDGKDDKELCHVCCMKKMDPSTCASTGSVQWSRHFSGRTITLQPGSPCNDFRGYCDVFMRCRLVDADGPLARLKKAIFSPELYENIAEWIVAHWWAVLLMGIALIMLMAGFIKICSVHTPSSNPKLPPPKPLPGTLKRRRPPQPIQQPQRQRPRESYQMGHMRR
Method in brief: (§1)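 Supernatants collected before and after 24 h inhibitor exposure, 10 to 0.1 µM. 100 µM sodium orthovanadate was activated to pervanadate with 100 µM H2O2 and added for 40 min before harvest. Soluble ULBP3 or ALCAM measured by ELISA.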

[3] = Cytotoxicity against human KM-H2 cells assessed as cell viability at 10 uM after 72 to 96 hrs by JC-1 staining-based fluorescence assay; details: read-out: Activity
Method in brief: (§2)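 HL cell lines from DSMZ exposed to inhibitor at 10 µM for 72 and 96 h. Viability read as mitochondrial potential by staining with the dual-emission fluorescent probe JC-1.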

[4] = target: T2, Disintegrin and metalloproteinase domain-containing protein 10; assay: Inhibition of ADAM-10 in human KM-H2 cells assessed as reduction in pervanadate-induced soluble MICB shedding after 24 hrs by ELISA; format: cell-based
Method in brief: (§3)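 Supernatants taken from HL cultures before and after 24 h inhibitor exposure, 10 to 0.1 µM. 100 µM sodium orthovanadate was activated to pervanadate with 100 µM H2O2 and added for 40 min before harvest. Soluble MIC-B measured by ELISA against a MIC-B/Fc chimera standard curve. The DMSO+pervanadate supernatant was set as 100% shedding. Triplicate wells, 3 independent experiments.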

[5] = target: T2, Disintegrin and metalloproteinase domain-containing protein 10; assay: Inhibition of recombinant human ADAM-10 using Mca-Lys-Pro-Leu-Gly-Leu-Dap(Dnp)-Ala-Arg-NH2 as substrate after 1 hr by fluorometric assay
Method in brief: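 Recombinant human ADAM-10, final 20 nM, preincubated with inhibitor for 1 h at 37 °C in Tris 25 mM pH 9, ZnCl2 25 µM, Brij-35 0.005%. Substrate final 10 µM. Fluorescence (ex 325/em 400 nm) read every 15 s for 20 min. Duplicates; IC50 from vi/vo = 1/(1+[I]/IC50).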

[6] = Cytotoxicity against human L428 cells assessed as cell viability at 10 uM after 72 to 96 hrs by JC-1 staining-based fluorescence assay; design: species or system L-428; details: read-out: Activity; method in brief: as §2
[7] = target: T2, Disintegrin and metalloproteinase domain-containing protein 10; assay: Inhibition of ADAM-10 in human L540 cells assessed as reduction in pervanadate-induced soluble MICB shedding after 24 hrs by ELISA; format: cell-based, L-540; method in brief: as §3
[8] = target: Matrix metalloproteinase-9 (Homo sapiens, UniProt P14780); assay: Inhibition of recombinant human MMP-9 using Mca-Lys-Pro-Leu-Gly-Leu-Dap(Dnp)-Ala-Arg-NH2 as substrate after 3 hrs by fluorometric assay
Sequence of Matrix metalloproteinase-9 (P14780 whole entry): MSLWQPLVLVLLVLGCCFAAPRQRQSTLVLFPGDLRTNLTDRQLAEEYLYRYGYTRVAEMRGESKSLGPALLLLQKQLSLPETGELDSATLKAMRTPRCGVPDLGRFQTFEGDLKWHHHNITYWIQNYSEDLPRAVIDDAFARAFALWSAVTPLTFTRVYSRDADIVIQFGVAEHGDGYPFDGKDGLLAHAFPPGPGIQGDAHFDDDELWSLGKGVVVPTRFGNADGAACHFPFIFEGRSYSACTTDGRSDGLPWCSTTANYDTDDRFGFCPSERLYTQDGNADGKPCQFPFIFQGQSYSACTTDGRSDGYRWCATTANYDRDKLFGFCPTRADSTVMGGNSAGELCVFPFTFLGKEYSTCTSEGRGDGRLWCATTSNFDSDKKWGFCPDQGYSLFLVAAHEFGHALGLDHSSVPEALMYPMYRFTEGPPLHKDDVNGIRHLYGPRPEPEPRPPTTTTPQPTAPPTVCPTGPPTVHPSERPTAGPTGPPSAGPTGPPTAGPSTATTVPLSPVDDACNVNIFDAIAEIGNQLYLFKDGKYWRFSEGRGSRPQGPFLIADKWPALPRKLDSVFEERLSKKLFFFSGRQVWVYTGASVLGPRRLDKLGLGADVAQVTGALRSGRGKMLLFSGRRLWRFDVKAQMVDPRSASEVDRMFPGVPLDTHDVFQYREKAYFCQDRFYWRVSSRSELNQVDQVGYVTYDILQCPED
Method in brief: (§4)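 Pro-MMPs were activated with APMA: MMP-1 2 mM for 2 h, MMP-2 2 mM for 1 h, MMP-9 1 mM for 1 h, all at 37 °C. Final enzyme: MMP-1 2.0 nM, MMP-2 0.56 nM, MMP-9 1.3 nM. Enzyme was preincubated with inhibitor for 3 h at 25 °C in Tris 50 mM pH 7.5, NaCl 150 mM, CaCl2 10 mM, Brij-35 0.05%, DMSO 1%. Substrate final 2 µM. Fluorescence (ex 325/em 400 nm) read every 15 s for 20 min. Duplicates; IC50 from vi/vo = 1/(1+[I]/IC50).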

[9] = target: Matrix metalloproteinase-14 (Homo sapiens, UniProt P50281); assay: Inhibition of recombinant human MMP-14 using Mca-Lys-Pro-Leu-Gly-Leu-Dap(Dnp)-Ala-Arg-NH2 as substrate after 3 hrs by fluorometric assay
Method in brief: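 MMP-14 catalytic domain, final 1.0 nM, preincubated with inhibitor for 3 h at 25 °C in Tris 50 mM pH 7.5, NaCl 150 mM, CaCl2 10 mM, Brij-35 0.05%, DMSO 1%. Substrate final 2 µM. Fluorescence (ex 325/em 400 nm) read every 15 s for 20 min. Duplicates; IC50 from the vi/vo equation.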

[10] = target: T2, Disintegrin and metalloproteinase domain-containing protein 10; assay: Inhibition of ADAM-10 in human KM-H2 cells assessed as reduction in pervanadate-induced soluble ULBP3 shedding after 24 hrs by ELISA; format: cell-based; method in brief: as §1
[11] = Cytotoxicity against human L540 cells assessed as cell viability at 10 uM after 72 to 96 hrs by JC-1 staining-based fluorescence assay; design: species or system L-540; details: read-out: Activity; method in brief: as §2
[12] = target: T2, Disintegrin and metalloproteinase domain-containing protein 10; assay: Inhibition of ADAM-10 in human L428 cells assessed as reduction in pervanadate-induced soluble MICB shedding after 24 hrs by ELISA; format: cell-based, L-428; method in brief: as §3
Interstitial collagenase = target: T3, Interstitial collagenase (Homo sapiens, UniProt P03956); assay: Inhibition of human MMP-1 using Mca-Lys-Pro-Leu-Gly-Leu-Dap(Dnp)-Ala-Arg-NH2 as substrate after 3 hrs by fluorometric assay; method in brief: as §4
T3 sequence (P03956 whole entry): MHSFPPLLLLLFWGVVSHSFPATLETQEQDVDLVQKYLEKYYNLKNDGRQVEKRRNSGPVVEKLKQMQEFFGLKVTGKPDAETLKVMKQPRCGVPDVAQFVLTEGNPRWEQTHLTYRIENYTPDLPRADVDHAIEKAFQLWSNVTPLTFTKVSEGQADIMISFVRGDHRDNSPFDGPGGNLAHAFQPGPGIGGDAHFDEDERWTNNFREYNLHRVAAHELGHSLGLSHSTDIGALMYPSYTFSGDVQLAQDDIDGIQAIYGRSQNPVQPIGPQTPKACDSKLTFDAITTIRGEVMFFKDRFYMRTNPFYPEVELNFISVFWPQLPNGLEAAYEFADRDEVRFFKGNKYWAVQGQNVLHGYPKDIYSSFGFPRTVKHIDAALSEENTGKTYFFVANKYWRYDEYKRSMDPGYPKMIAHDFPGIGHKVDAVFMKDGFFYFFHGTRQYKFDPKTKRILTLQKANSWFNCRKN

[13] = target: T2, Disintegrin and metalloproteinase domain-containing protein 10; assay: Inhibition of ADAM-10 in human L428 cells assessed as reduction in pervanadate-induced soluble ULBP3 shedding after 24 hrs by ELISA; format: cell-based, L-428; method in brief: as §1
[14] = target: 72 kDa type IV collagenase (Homo sapiens, UniProt P08253); assay: Inhibition of recombinant human MMP-2 using Mca-Lys-Pro-Leu-Gly-Leu-Dap(Dnp)-Ala-Arg-NH2 as substrate after 3 hrs by fluorometric assay; method in brief: as §4
Sequence of 72 kDa type IV collagenase (P08253 whole entry, the tested form may be a part): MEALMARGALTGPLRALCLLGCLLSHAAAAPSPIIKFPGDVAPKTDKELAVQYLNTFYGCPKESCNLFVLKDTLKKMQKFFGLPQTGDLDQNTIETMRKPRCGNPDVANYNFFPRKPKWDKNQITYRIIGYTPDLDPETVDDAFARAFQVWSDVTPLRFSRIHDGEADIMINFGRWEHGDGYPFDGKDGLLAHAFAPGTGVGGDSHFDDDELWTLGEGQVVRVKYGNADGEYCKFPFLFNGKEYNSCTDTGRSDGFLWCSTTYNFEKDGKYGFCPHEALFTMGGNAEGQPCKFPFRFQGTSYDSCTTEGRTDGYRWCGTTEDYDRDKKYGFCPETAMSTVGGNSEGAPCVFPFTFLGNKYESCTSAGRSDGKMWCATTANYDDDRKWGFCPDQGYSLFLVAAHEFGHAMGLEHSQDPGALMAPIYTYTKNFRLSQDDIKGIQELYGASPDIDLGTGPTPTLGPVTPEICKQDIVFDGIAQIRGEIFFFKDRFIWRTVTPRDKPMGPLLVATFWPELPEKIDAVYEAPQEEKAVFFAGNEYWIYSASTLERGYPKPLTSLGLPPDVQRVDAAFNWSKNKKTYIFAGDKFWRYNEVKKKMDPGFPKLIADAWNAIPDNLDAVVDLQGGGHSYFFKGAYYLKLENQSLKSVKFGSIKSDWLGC

[15] = target: T1, Disintegrin and metalloproteinase domain-containing protein 17; assay: Inhibition of ADAM-17 in human L428 cells assessed as reduction in pervanadate-induced soluble ALCAM shedding after 24 hrs by ELISA; format: cell-based, L-428; method in brief: as §1
[16] = target: T1, Disintegrin and metalloproteinase domain-containing protein 17; assay: Inhibition of ADAM-17 in human KM-H2 cells assessed as reduction in pervanadate-induced soluble ALCAM shedding after 24 hrs by ELISA; format: cell-based; method in brief: as §1

| IC50 [1] | IC50 [2] | IC50 [4] | IC50 [5] | IC50 [7] | IC50 [8] | IC50 [9] | IC50 [10] | IC50 [12] | IC50 (Interstitial collagenase) | IC50 [13] | IC50 [14] | IC50 [15] | IC50 [16] | SMILES | viability at 10 µM [3] | viability at 10 µM [6] | viability at 10 µM [11] |
| --- | --- | --- | --- | --- | --- | --- | --- | --- | --- | --- | --- | --- | --- | --- | --- | --- | --- |
| 0.09 µM | 10 µM | 7 µM | 0.0092 µM | 12 µM | 4.5 µM | 50 µM | 10 µM | 7 µM | > 200 µM | 10 µM | 0.37 µM | 1 µM | 1 µM | Cc1cc(C#N)ccc1N1CCN(S(=O)(=O)N[C@H](CCCNC(=O)OCc2ccccc2)C(=O)NO)CC1 | > 96% | > 96% | > 96% |
|  | 12 µM | 15 µM |  | 15 µM |  |  | 15 µM | 15 µM |  | 10 µM |  | 0.1 µM | 0.5 µM | O=C(NCCC[C@@H](NS(=O)(=O)c1ccc(OCc2cc(Br)cc(Br)c2)cc1)C(=O)NO)OCc1ccccc1 | > 96% | > 96% | > 96% |
| 0.86 µM | 10 µM | 12 µM | 0.027 µM | 12 µM | 0.0051 µM | 0.088 µM | 10 µM | 12 µM | 0.125 µM | 15 µM | 0.0021 µM | 10 µM | 10 µM | CNC(=O)[C@@H](NC(=O)[C@H](CCCc1ccccc1)[C@H](C)N(O)C=O)C(C)(C)C |  |  |  |
| 1.5 µM | 7 µM | 5 µM | 0.04 µM | 7 µM | 24 µM | 100 µM | 7 µM | 5 µM | 346 µM | 5 µM | 5.4 µM | 12 µM | 10 µM | Cc1cc(C#N)ccc1N1CCN(S(=O)(=O)N2CSC[C@@H]2C(=O)NO)CC1 | > 96% | > 96% | > 96% |
